The source made the active and inactive calls. The calls are words filed in the database; no cut-off is given here.

A short description of data set [1]: Neurotoxicity in ip dosed Sprague-Dawley albino rat assessed as minimal motor impairment by rotarod test. The following applies: in vivo. The data set is classed as toxicity, organism-based. The method in brief:
(§1)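 Quantitative testing: rats dosed orally or ip in MES and scMet tests, and mice dosed ip, including the 6 Hz (32 mA) psychomotor seizure test. ED50 and TD50 were reported in mg/kg with ranges in parentheses. Protective index was calculated as TD50/ED50.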
(In general: Falling from the rotarod earlier than controls is read as motor impairment.)

Data set [2] has as its system Mus musculus. Nature of the data set: Protective index, ratio of TD50 for ip dosed albino CF1 mouse by rotarod test to ED50 for ip dosed albino CF1 mouse by 6 Hz psychomotor seizure test. It is filed as functional. Put shortly: (§2)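 Protective index calculated as TD50/ED50, with TD50 and ED50 taken from the same species and dosing route.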
Data set [3] concerns Mus musculus. Description: Anticonvulsant activity in albino CF1 mouse assessed as protection against subcutaneous metrazol-induced seizures at 300 mg/kg, ip after 0.5 hrs. It is filed as functional, organism-based. More on the design: dose 300 mg/kg. Put shortly: (§3)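 Mice dosed ip at 30, 100 or 300 mg/kg, then tested 0.5 h and 4 h after administration in the MES or scMet test. Protection was recorded as animals protected over animals tested. Neurotoxicity was recorded as motor impairment or sedation, as animals affected over animals tested.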

Data set [4] concerns Mus musculus. Description: Anticonvulsant activity in albino CF1 mouse assessed as protection against subcutaneous metrazol-induced seizures at 300 mg/kg, ip after 4 hrs. The data set is classed as functional, organism-based. On the set-up: dose 300 mg/kg. Put shortly:
as §3

Data set [5] relates to Mus musculus. Description: Anticonvulsant activity in albino CF1 mouse assessed as protection against maximal electroshock-induced seizures at 300 mg/kg, ip after 0.5 hrs. It is filed as functional, organism-based. More on the design: dose 300 mg/kg. The method in brief: as §3
On the technique in general: Protection in the maximal electroshock model is a classic sign of anticonvulsant action.

Data set [6] deals with Mus musculus. Nature of the data set: Neurotoxicity in albino CF1 mouse assessed as minimal motor impairment at 30 mg/kg, ip after 0.5 hrs by rotarod test. The data set is classed as toxicity, organism-based. On the set-up: dose 30 mg/kg, route intraperitoneal. The following applies: in vivo. Put shortly:
as §3

Data set [7] concerns Mus musculus. Nature of the data set: Neurotoxicity in albino CF1 mouse assessed as minimal motor impairment at 30 mg/kg, ip after 4 hrs by rotarod test. It is filed as toxicity, organism-based. To be noted: in vivo. On the set-up: dose 30 mg/kg, route intraperitoneal. The method in brief:
as §3

The subject of data set [8] is Rattus norvegicus. Description: Anticonvulsant activity in ip dosed Sprague-Dawley albino rat assessed as protection against maximal electroshock-induced seizures. It is filed as functional. The method in brief: as §1
Data set [9] concerns Mus musculus. Nature of the data set: Protective index, ratio of TD50 for ip dosed albino CF1 mouse by rotarod test to ED50 for ip dosed albino CF1 mouse by maximal electroshock seizures test. The data set is classed as functional. The method in brief: as §2
Data set [10] relates to Rattus norvegicus. Description: Anticonvulsant activity in ip dosed Sprague-Dawley albino rat assessed as protection against subcutaneous metrazol-induced seizures. The data set is classed as functional. The method in brief:
as §1

In data set [11] the test system is Rattus norvegicus. Nature of the data set: Protective index, ratio of TD50 for po dosed Sprague-Dawley albino rat by rotarod test to ED50 for po dosed Sprague-Dawley albino rat by subcutaneous metrazol seizures test. It is filed as functional. Put shortly:
as §2

In data set [12] the test system is Mus musculus. Nature of the data set: Protective index, ratio of TD50 for ip dosed albino CF1 mouse by rotarod test to ED50 for ip dosed albino CF1 mouse by subcutaneous metrazol seizures test. The data set is classed as functional. The method in brief:
as §2

Data set [13] has as its system Rattus norvegicus. Nature of the data set: Neurotoxicity in pilocarpine-induced status epilepticus Sprague-Dawley albino rat model assessed as minimal motor impairment at 100 mg/kg, ip after 1 hr by rotarod test. On the set-up: dose 100 mg/kg, route intraperitoneal. To be noted: in vivo. The data set is classed as toxicity, organism-based.
Data set [14] relates to Rattus norvegicus. Nature of the data set: Neurotoxicity in pilocarpine-induced status epilepticus Sprague-Dawley albino rat model assessed as minimal motor impairment at 100 mg/kg, ip after 2 hrs by rotarod test. It is filed as toxicity, organism-based. More on the design: dose 100 mg/kg, route intraperitoneal. The following applies: in vivo.
Data set [15] relates to Rattus norvegicus. Description: Neurotoxicity in pilocarpine-induced status epilepticus Sprague-Dawley albino rat model assessed as minimal motor impairment at 30 mg/kg, ip after 2 hrs by rotarod test. To be noted: in vivo. The data set is classed as toxicity, organism-based. More on the design: dose 30 mg/kg, route intraperitoneal. Put shortly:
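Rat pilocarpine status epilepticus model: test carbamate given at 0 or 30 min after the first observed Racine stage 3 motor seizure, which marks SE onset. Neurotoxicity was scored within the same model.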

Data set [16] deals with Rattus norvegicus. Description: Neurotoxicity in pilocarpine-induced status epilepticus Sprague-Dawley albino rat model assessed as minimal motor impairment at 100 mg/kg, ip after 4 hrs by rotarod test. It is filed as toxicity, organism-based. More on the design: dose 100 mg/kg, route intraperitoneal. To be noted: in vivo.
The test system of data set [17] is Rattus norvegicus. Nature of the data set: Ratio of ED50 for po dosed Sprague-Dawley albino rat to ED50 for ip dosed Sprague-Dawley albino rat by maximal electroshock-induced seizure test. It is filed as functional.

As a reminder, the TD50 is the dose at which the toxic effect under study appears in half of the subjects. For orientation: ED50 means the midpoint of the dose-response relation. On to `CCC(COC(N)=O)C(C)C` (racemic), for which, in data set [1], the TD50 came out at 58 mg/kg. The “Ratio TD50/ED50” value in the data set on Mus musculus [2] was 4.4; with Mus musculus [9] it was 1.5; with Rattus norvegicus [11], 14; with Mus musculus [12], 2.9. Moreover, the outcome in the data set on Mus musculus [3] and with Mus musculus [5] was Active. Besides, the outcome in the data set with Mus musculus [4] was inactive. The Activity result in the data set with Mus musculus [6], in the data set with Mus musculus [7], with Rattus norvegicus [13], with Rattus norvegicus [14], with Rattus norvegicus [15] and in the data set with Rattus norvegicus [16] was “Non-toxic” in each case. For the same molecule, the ED50 is 16 mg/kg in the data set on Rattus norvegicus [8] and 19 mg/kg in the data set with Rattus norvegicus [10]. Further, in the data set on Rattus norvegicus [17], the “Ratio ED50” value is listed as 4.
